Compounds with a hit are over-represented: about 4.3% of the library has one in this group of screens.
STAT1 blocker: STAT1 signaling inhibitors, primary screen, cell-based, HTS, luciferase reporter | NIH 3T3 STAT1-luciferase reporter, IFN-gamma, luminescence | inhibition, % at 5.5 µM | 0.35% of 200,000 active | AID 920, 2007;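 active = inhibition above a set limit, the mean inhibition across all tested compounds plus 3 SD, cut at about 34% in these data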;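 note: 0% = IFN-gamma with DMSO and 100% = IFN-gamma with 300 µM nifuroxazide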
STAT3 inh: IL-6 driven STAT3 reporter inhibitors, primary screen, U3A cells, luciferase, luminescence, MLSCN library; IL-6 STAT3-luciferase reporter; host cell line lacks STAT1; inhibition, % at 5.5 µM; 0.89% of 190,000 active; AID 862, 2007;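 active = inhibition above the mean inhibition across all screened compounds plus 3 SD, cut at about 44% in these data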;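 note: 0% = DMSO only wells and 100% = 100 µM nifuroxazide control wells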
STAT3 activator: IL-6 driven STAT3 reporter potentiators, primary screen, U3A cells, luciferase, luminescence, MLSCN library. IL-6 STAT3-luciferase reporter; 100% = signal with IL-6 EC80 alone. activation (% of control), % at 5.6 µM. 0.91% of 190,000 active. AID 871, 2007;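 active = activation above the screen-wide mean of compound activation plus 3 SD, cut at about 130% in these data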;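 note: 0% = background luminescence of wells with medium and substrate only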
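Material: human STAT1-deficient U3A cells with stable STAT3-luciferase reporter / Probe or stimulus: IL-6 stimulus at 33 ng/mL final / Schedule: 1 h compound pre-exposure, 6 h IL-6 stimulation, 37 °C / Technique: luminescence / Read-out basis: percent of IL-6-only median luminescence / Control set: IL-6-only high control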
STAT1 activator: STAT1 signaling activators, primary screen, cell-based, HTS, luciferase reporter. NIH 3T3 STAT1-luciferase reporter, IFN-gamma, luminescence; 100% = IFN-gamma alone, no compound. activation (% of control), % at 5.5 µM. 2.6% of 200,000 active. AID 932, 2007;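 active = activation above the screen-wide mean activation plus 3 SD, cut at about 130% in these data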;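 note: raw ratio to IFN-gamma control signal so 100% means no change and 0% no light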
An asterisk follows results filed as active; nt = no result shown.

SMILES	STAT1 blocker	STAT3 inh	STAT3 activator	STAT1 activator
Cc1csc2nc(CSc3nc4ccccc4o3)c(Br)n12	-49.4	21.4	84.2	145.5*
Brc1ccc(/C=N/Nc2ccccn2)cc1	-37.9	21.7	85.4	137.8*
Clc1ncccc1-c1nnn(-c2ccccc2Br)n1	-20.9	nt	nt	121.0
O=C(CCC(=O)Nc1ccccc1)NNS(=O)(=O)c1ccccc1[N+](=O)[O-]	3.5	0.3	103.1	96.4
CC(C)c1ccc(CN(C)CC(O)c2ccccc2)cc1 (centres undefined)	-3.2	-3.5	106.1	101.2
Cn1cnnc1SCC(=O)Nc1ccc2nc(SCc3ccccc3F)sc2c1	-51.7	-15.6	114.1	145.8*
COc1ccc(S(=O)(=O)Nc2ccc(O)c3ccccc23)cc1	1.5	-36.6	134.2*	98.6
Cc1ccc(C(=O)NCC(=O)OCC(=O)NC2CCS(=O)(=O)C2)cc1C (centres undefined)	-3.5	6.6	96.3	103.1
CN(C)/C=N/c1cnc(C(=O)c2ccc(Cl)cc2)n1C	-50.5	5.4	103.0	146.0*
O=C(Nc1ccccc1C(=O)N1CCOCC1)c1ccc(F)cc1	0.7	-7.9	103.9	99.4
Cc1cccc(CSc2ccc(-c3ccco3)nn2)c1	-36.5	4.1	95.4	133.4*
Cc1noc(C)c1CSc1ccccc1C(=O)N1CCN(c2ccccc2)CC1	2.5	14.6	90.4	97.5
O=C(NCCCn1ccnc1)c1cc(-c2cccs2)on1	-51.5	-26.0	123.5	146.6*
Cc1ccsc1/C=N/Nc1cccc(C(=O)O)c1	89.1*	48.8*	61.3	18.3
O=C(COC(=O)/C=C/c1ccccc1[N+](=O)[O-])NCC1CCCO1 (centres undefined)	7.7	0.8	102.5	91.2
CCN(CC)S(=O)(=O)c1cc(C(=O)OCC(=O)Nc2ccc(-c3nc4ccc(C)cc4s3)cc2)ccc1F	-49.6	37.7	72.1	145.3*
O=C(O)c1cc2c(s1)-c1ccccc1CC2	-3.0	-11.6	107.4	102.7
Cc1ccc(C)c(NC(=O)Cn2cnc3c(oc4ccccc43)c2=O)c1	-5.7	-10.2	109.3	102.8
C(=N\N(c1ccccc1)c1ccccc1)/c1ccc2c(c1)OCO2	-6.1	-4.6	108.5	105.6
Cc1cccc(-c2cc3nc4c(c(NCc5ccco5)n3n2)CCCC4)c1	-39.2	14.3	93.2	135.3*
O=C(COc1ccc(CO)cc1Cl)Nc1ccc(F)cc1	-38.9	31.7	77.7	135.9*
CC(C)(C)C(=O)COC(=O)c1ccccc1O	-2.1	2.4	100.9	102.0
O=C(NC1CCCCC1)c1cc2nc3c(c(C(F)(F)F)n2n1)CCCC3	-40.1	14.2	90.7	129.9*
CC(C)Cc1cc(C(=O)NCc2cccs2)no1	-39.7	-19.7	115.2	133.5*
COc1ccc(NC(=S)Nc2ccc3snnc3c2)cc1	-11.9	10.9	93.5	109.0
SMILES	STAT1 blocker	STAT3 inh	STAT3 activator	STAT1 activator
CC(C)(C)c1ccc(/C=N/NC(=O)c2ccccn2)cc1	42.7*	68.3*	43.5	58.9
Cc1ccc(CN2CCN(C/C(Cl)=C/c3ccccc3)CC2CCO)o1 (centres undefined)	1.9	5.8	96.4	97.2
O=C(Nc1ccccc1Br)c1ccc(OC(=S)N2CCOCC2)cc1	-39.6	13.8	90.2	134.9*
COc1ccc(Oc2c(C=O)c3ccccc3n2C)cc1	7.9	-3.2	107.2	92.7
CCC(CC)c1nnc(NC(=O)c2ccc3ccccc3n2)s1	-57.4	-60.5	151.8*	151.7*
CCOc1ccc(NC(=O)CSc2nnc(CNC(=O)c3ccco3)o2)cc1	2.1	-4.5	105.9	96.5
O=C(Nc1ccccc1)N1CC=C(c2ccc(F)cc2)CC1	-49.6	17.4	88.4	142.4*
COc1cccc(/C=N/NC(=O)c2cc(-c3cccn3C)n[nH]2)c1	-0.4	5.5	99.5	100.4
CN(C)c1ccc(N=c2sc3ccccc3n2C)cc1	-41.4	11.4	93.3	138.0*
O=C(NCC1CCCO1)c1ccc2c(=O)n(Cc3ccco3)c(SCC(=O)N3CCCC3)nc2c1 (centres undefined)	35.3*	19.2	93.0	68.3
CC(=O)N1CCC(N(CCN2CCOCC2)C(=S)Nc2ccccc2C)CC1	7.0	3.0	95.5	93.8
Cc1ccc(C(=O)Nc2ccc3c(c2)CCC3)o1	-38.0	9.2	96.0	137.3*
O=C(Cc1c[nH]c2ccccc12)Nc1nccs1	1.3	-19.9	119.7	98.8
Cc1cc(N2CCCC2)nc2ccccc12	-9.3	13.4	93.6	106.5
CNc1ccccc(-c2ccc3ccccc3n2)c1=O	-53.6	-7.4	110.8	147.3*
COc1ccc(-c2cc(C(F)(F)F)n3ncc(C(=O)N4CCCCC4c4cccnc4)c3n2)cc1 (centres undefined)	5.2	0.7	103.7	96.7
Cc1ccccc1-n1c(SC2CCOC2=O)nnc1-c1ccncc1 (centres undefined)	3.9	11.3	92.5	95.9
COc1ccc(NC(C)=O)cc1NC(=O)c1ccc(C#N)cc1	4.8	6.2	96.7	94.0
Cc1c(-c2ccc(Br)cc2)nc2ccccn12	-53.1	-14.3	118.2	148.1*
CN(Cc1ccccc1)c1ncnc2c1cnn2-c1ccccc1	-54.4	19.1	86.7	149.5*
COc1ccc(C(=O)/C=C(\C)Nc2ccc3c(c2)OCO3)cc1	-12.5	6.6	104.1	111.2
CCOC(=O)c1sc(NC(=O)C(C)(C)C)cc1C	-34.5	6.7	101.6	131.3*
O=C(CCCOc1ccccc1)Nc1nc2ccccc2[nH]1	-31.9	10.2	95.2	129.9*
O=C(COC(=O)c1cccnc1Cl)c1ccccc1	-32.9	1.3	102.9	130.0*
O=c1oc2ccccc2c(Nc2ccc3ccccc3c2)c1[N+](=O)[O-]	10.7	-32.8	133.5*	90.2
SMILES	STAT1 blocker	STAT3 inh	STAT3 activator	STAT1 activator
O=[N+]([O-])c1nn(-c2ccc3c(c2)OCCO3)n(O)c1=NCCCO	-19.0	-1.5	103.4	116.9
COc1ccccc1-c1ccc(SCc2ccccc2F)nn1	-31.6	7.6	95.5	129.3*
CCCCOC(=O)Nc1ccc(N2CCCCC2)cc1	-43.6	9.9	94.3	140.0*
O=C(Cn1nnc(-c2ccccc2NC(=O)c2ccccc2F)n1)NC1CCCC1	-2.0	1.0	101.1	102.4
CC1CCN(C(=O)CCCOc2ccc(Cl)cc2)CC1	-11.0	-2.8	103.5	108.8
CCOC(=O)c1sc(NC(=O)c2ccc(Cl)s2)cc1C	-35.5	7.8	100.7	132.1*
CN1N=C(C(=O)Nc2ccc3c(c2)CCC3)CCC1=O	-34.7	13.2	91.1	132.2*
COc1cc(Br)cc(CNc2ccc(F)c([N+](=O)[O-])c2)c1O	0.6	12.9	96.5	99.7
COc1ccc(Nc2cc(C)c3ccccc3n2)cc1	-37.4	13.3	95.5	132.0*
Cc1ccc(CNc2ccc(N3CCOCC3)cc2)s1	-48.8	0.5	103.4	145.2*
c1ccc(N2CCN(c3nc4cc5c(cc4s3)OCO5)CC2)cc1	-50.4	40.8	66.2	146.1*
CCOc1cc(/C=N/Nc2cccc(C(=O)O)c2)ccc1OC(=O)c1ccccc1	77.1*	55.4*	56.4	28.4
CSc1ccccc1NC(=O)NCCCl	2.8	8.2	99.7	96.2
CCN(CC)c1ccc(C(=O)n2cnc3ccccc32)cc1	-30.0	-5.1	110.1	129.6*

Source: PubChem BioAssay (The Scripps Research Institute Molecular Screening Center)
